In the library only some 2% were active in any assay of this set; here they are far more common.
FGF22 binding: binders of recombinant human FGF22 by thermal shift; activity (Tm shift, normalised), % at 9.99 µM; 340,000 compounds, 1.5% hits; SYPRO orange fluorescence; percent of sucrose octasulfate shift, DMSO zero;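 active = mean Tm shift, scaled 0 neutral to 100 positive control, at about 1.3% or above, every replicate too, limit read from the data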
ABCB6 inh MLPCN: inhibitors of human ABC transporter ABCB6. Q9NP58. K562-ABCB6 porphyrin accumulation, flow cytometry, 1 h; stronger effect = lower value. fluorescence ratio to DMSO, % at 10 µM. 360,000 compounds, 0.19% hits;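 active = fluorescence ratio to DMSO below 75%, the collection mean minus 3 SD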;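 also: signal is porphyrin accumulated inside mitochondria; lower ratio means ABCB6 inhibition with less porphyrin fluorescence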
DAGLB inh: blocks human DAGLB lipase activity. Q8NCG7. HEK293T DAGLB membrane lysate, EnzChek fluorogenic substrate. inhibition, % at 5.17 µM. 340,000 compounds, 0.059% hits. AID 504411; in the data active = inhibition above about 34%
Target sequence (Q8NCG7 whole entry, looked up): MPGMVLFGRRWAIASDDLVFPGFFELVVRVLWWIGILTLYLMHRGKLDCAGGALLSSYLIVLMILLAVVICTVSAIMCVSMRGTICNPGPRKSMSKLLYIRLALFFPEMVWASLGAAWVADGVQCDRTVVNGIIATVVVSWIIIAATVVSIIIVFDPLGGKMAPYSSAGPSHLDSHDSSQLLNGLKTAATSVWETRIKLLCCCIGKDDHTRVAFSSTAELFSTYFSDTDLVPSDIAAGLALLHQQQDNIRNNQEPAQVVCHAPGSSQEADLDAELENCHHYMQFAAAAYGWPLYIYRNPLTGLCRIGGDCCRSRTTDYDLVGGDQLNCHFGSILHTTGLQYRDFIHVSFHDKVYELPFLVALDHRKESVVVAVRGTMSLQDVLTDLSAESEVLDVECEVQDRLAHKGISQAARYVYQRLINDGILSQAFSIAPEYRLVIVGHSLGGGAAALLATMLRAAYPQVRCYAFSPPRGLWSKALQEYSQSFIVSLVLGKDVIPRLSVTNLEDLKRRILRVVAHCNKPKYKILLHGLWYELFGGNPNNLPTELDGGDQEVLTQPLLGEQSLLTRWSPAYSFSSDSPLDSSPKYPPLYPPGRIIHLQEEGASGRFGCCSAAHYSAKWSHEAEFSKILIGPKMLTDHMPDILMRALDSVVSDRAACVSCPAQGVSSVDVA
VLA-4 inh: inhibition in a human VLA-4 binding assay; VLA-4 expressing cells, ligand binding flow cytometry; 330,000 compounds, 0.2% hits; inhibition, % (about 7 µM as worked out from the volumes in the protocol); P13612; in the data active = inhibition above about 50%
MT1-MMP act inh: blocks activation of human MT1-MMP; P50281; HT1080 RFP-PRO-GFP cells, GFP/RFP ratio fluorescence, overnight; percent of plate control window, DMSO zero; GFP/RFP ratio change, % at 20 µM; 360,000 compounds, 0.061% hits; AID 651647;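 active = GFP/RFP ratio change of at least 30% with cell ATP level not reduced by more than half and red fluorescence within 50% of control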
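Assay system: HT1080 cells carrying an RFP-PRO-GFP reporter | Dosing: Single dose of 20 µM compound, 1% DMSO final | Incubation: Cells overnight before dosing, compound overnight, 37 °C, 5% CO2 | Evaluation: GFP/RFP fluorescence ratio | Control set: DMSO and RFP-L50D-GFP cell wells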
Exocytosis inh: blocks lytic granule exocytosis | TALL-104 LAMP-1 surface exposure, flow cytometry; cells stimulated with thapsigargin and PMA | inhibition, % at 10 µM | 360,000 compounds, 0.66% hits | AID 651702;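 active = inhibition above about 55%, limit read from the data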
Of the large screens only hits and unclear results are named; the others gave an inactive call.

COc1ccccc1C(=O)NCCn1ccc2ccccc21	none (no result: FGF22 binding)
COc1cccc(-c2ccc3c(c2)[C@H]2[C@H](CCN2C(=O)Cc2ccccc2)[C@@H](CO)N3)c1	none (no result: ABCB6 inh MLPCN, DAGLB inh, VLA-4 inh, MT1-MMP act inh, Exocytosis inh)
Fc1ccc(-c2nc3c(-c4ccccc4)cnn3cc2CCN2CCOCC2)cc1	none
CN1CCN(NC(=S)NC(C)(C)CC(C)(C)C)CC1	FGF22 binding 43
N#CC1(Nc2cccc(Cl)c2)CCCC1	FGF22 binding 43 (no result: VLA-4 inh)
Cc1ccc(C(=O)N2CCN(S(=O)(=O)c3ccc(C)c([N+](=O)[O-])c3)C2)cc1	FGF22 binding 44
COc1ccc2[nH]c(CN3CCN(C(C)C)C(CCO)C3)c(C)c2c1 (stereo not given)	none
O=C(O)c1cc2n(n1)C(C(F)(F)F)CC(C1CC1)N2 (stereo not given)	FGF22 binding 43.2
CO[C@H]1CN(C)C(=O)c2ccc(NC(C)=O)cc2OC[C@H](C)N(Cc2ccccc2C(=O)O)C[C@@H]1C	none (no result: ABCB6 inh MLPCN, DAGLB inh, VLA-4 inh, MT1-MMP act inh, Exocytosis inh)
Cc1noc(C)c1S(=O)(=O)Nc1ccc2c(c1)CC(=O)N([C@@H](C)CO)C[C@@H](C)[C@H](CN(C)S(=O)(=O)c1ccc(Cl)cc1)O2	none (no result: ABCB6 inh MLPCN, DAGLB inh, VLA-4 inh, MT1-MMP act inh, Exocytosis inh)
CCn1ncc(-c2cc(C(=O)O)no2)c1C	FGF22 binding 43 (no result: ABCB6 inh MLPCN, DAGLB inh, MT1-MMP act inh, Exocytosis inh)
CCCCSc1nnc(-c2ccccc2NC(C)=O)c(=O)[nH]1	FGF22 binding 43
Cc1cccnc1NS(=O)(=O)c1ccccc1	FGF22 binding 44 (no result: VLA-4 inh)
CCCCCCCCSc1nnc2[nH]c(=O)cc(N)n12	FGF22 binding 43
CN(C)c1cccc(C(=O)N/C=C/n2cnc3cc(C(F)(F)F)ccc32)c1	FGF22 binding 43.1
COc1ccc(C2=CC(=O)CCC2)cc1	Exocytosis inh 94 (no result: FGF22 binding, VLA-4 inh)
CCC(=O)Nc1ccc2c(c1)C(=O)N(C)[C@@H]1CC[C@H](CC(=O)NCc3ccccc3Cl)O[C@H]1CO2	none (no result: ABCB6 inh MLPCN, DAGLB inh, VLA-4 inh, MT1-MMP act inh, Exocytosis inh)
O=c1[nH][nH]c(-c2ccccc2)c1C=Nc1ccc(C(F)(F)F)cc1	FGF22 binding 43.6
CC1C/C(=N/NC(=O)c2ccc(CSc3nc4ccccc4[nH]3)cc2)CC(C)(C)C1 (stereo not given)	none
CCCn1nc(C(=O)OCC(=O)Nc2cccc(OC)c2)c2ccccc2c1=O	FGF22 binding 42.9
Cc1ccc(CN2CCNC(=O)C2CC(=O)N(C)CCc2ccccc2)cc1 (stereo not given)	none
CCC(=O)Nc1ccc2c(c1)C(=O)N(C)C[C@H](OC)[C@H](C)CN(Cc1cccnc1)[C@H](C)CO2	none (no result: ABCB6 inh MLPCN, DAGLB inh, VLA-4 inh, MT1-MMP act inh, Exocytosis inh)
CC(C)(C)CC(C)(C)N=C1Nc2ccccc2NC12C[C@H]1CCC(=O)N3CC[C@@H](C2)[C@@H]13 (stereo not given in full)	none (no result: VLA-4 inh)
O=C(CC1C(=O)NCCN1Cc1ccc(-c2ccccc2)cc1)NCC1CC1 (stereo not given)	FGF22 binding 44
Cc1c(C(=O)N2CCCCCC2)oc2ccccc12	none (no result: FGF22 binding)
CN(C)CCCN(C(=O)c1ccc(S(=O)(=O)N(C)C)cc1)c1nc2cc3c(cc2s1)OCO3	FGF22 binding 43
COc1ccc(Cl)cc1Nc1nnc(-c2ccncc2)s1	none
CCS(=O)(=O)NCC[C@@H]1CC[C@@H](NC(=O)C2CCCC2)[C@H](CO)O1	none (no result: ABCB6 inh MLPCN, DAGLB inh, VLA-4 inh, MT1-MMP act inh, Exocytosis inh)
CCOC(=O)Cn1nc(C(F)F)c(Br)c1C	FGF22 binding 44
CN(C)C(=O)c1cc2c(c(-c3cccc(-c4ccccc4)c3)n1)[C@H](CCO)N([S@@](=O)C(C)(C)C)C2	none (no result: ABCB6 inh MLPCN, DAGLB inh, VLA-4 inh, MT1-MMP act inh, Exocytosis inh)
CCN(c1ccccc1)S(=O)(=O)c1ccc(NC(=O)c2nc(S(C)(=O)=O)ncc2Cl)cc1	ABCB6 inh MLPCN 37 (no result: FGF22 binding)
COc1ccc([C@@H]2CC=C(C(=O)O)[C@H](c3ccc(C)cc3)N2S(=O)(=O)c2ccc(C)cc2)cc1OC	none
CC1CCN(C(=O)COc2cccc3c2CCN(Cc2ccccc2)C3=O)CC1	none
CS(=O)(=O)c1ccc(Cl)c(NC(=O)CSc2nnc(C3CC3)n2C2CC2)c1	FGF22 binding 1.4
COc1ccc(C(=O)N2CCCC(CCC(=O)NCc3ccc(F)c(F)c3)C2)o1 (stereo not given)	FGF22 binding 43
Cc1ccc(NC(=O)c2sc(=S)n(-c3cc(C)ccc3F)c2N)cc1	FGF22 binding 43
O=C(COC(=O)c1ccc2c(c1)C(=O)N(c1cccc3ncccc13)C2=O)c1ccc(Cl)cc1	FGF22 binding 43.6
Nc1[nH]ncc1-c1ccccc1	FGF22 binding 44
CCn1ccnc1CN(C)Cc1cn(-c2ccccc2)nc1-c1ccc(OC)cc1F	FGF22 binding 45
Cc1ccc(/C=C/C(=O)O)cc1S(=O)(=O)Nc1ccccc1C(=O)O	FGF22 binding 43.5
CCN1[C@H](C(=O)N(C)C)[C@@H](CO)[C@@H]2Cn3c(ccc(C4=CCCC4)c3=O)[C@@H]21	none (no result: ABCB6 inh MLPCN, DAGLB inh, VLA-4 inh, MT1-MMP act inh, Exocytosis inh)
Cc1ccc(S(=O)(=O)Nc2ccc3c(c2)C(=O)N([C@@H](C)CO)C[C@@H](C)[C@H](CN(C)C(=O)NC2CCCCC2)OCCCC[C@H](C)O3)cc1	none (no result: ABCB6 inh MLPCN, DAGLB inh, VLA-4 inh, MT1-MMP act inh, Exocytosis inh)
O=S(=O)(c1ccc2c(c1)C(=NO)c1cc(S(=O)(=O)N3CCCCC3)ccc1-2)N1CCCCC1	ABCB6 inh MLPCN 72 (no result: FGF22 binding)
COc1ccc(C(C(=O)NC(C)(C)C)N(CCO)C(=O)CCC(=O)Nc2cc(C)on2)cc1 (stereo not given)	FGF22 binding 43.0
CCCC(=O)Nc1ccc(Cl)c(NC(=S)NC(=O)c2ccco2)c1	FGF22 binding 1.5
CC(C)=CCN1CCN(Cc2ccc3nsnc3c2)CC1CCO (stereo not given)	FGF22 binding 42.9
CCOC(=O)COc1ccc2ccccc2c1/C=C/[N+](=O)[O-]	none
O=C(COC(=O)c1cccnc1Cl)c1ccc(F)cc1	FGF22 binding 42.9
CO[C@H]1CN(C)C(=O)c2ccc(NC(=O)c3nc4ccccc4s3)cc2OC[C@H](C)N(Cc2ccncc2)C[C@H]1C	none (no result: ABCB6 inh MLPCN, DAGLB inh, VLA-4 inh, MT1-MMP act inh, Exocytosis inh)
CCOCCCNc1c2c(nc3cc(-c4ccc(F)cc4)nn13)CCC2	FGF22 binding 43
Cc1ccc(C)c(NC(=S)NNc2ccc(F)cc2F)c1	Exocytosis inh 84
CCC(=O)Nc1ccc(Cl)c(NC(=S)NC(=O)COc2ccc(Cl)cc2)c1	none (no result: FGF22 binding)
C[C@@H]1CN([C@@H](C)CO)C(=O)c2cc(C3=CCCC3)cnc2O[C@@H]1CN(C)C(=O)c1cccnc1	none (no result: ABCB6 inh MLPCN, DAGLB inh, VLA-4 inh, MT1-MMP act inh, Exocytosis inh)
CC1CC(C(F)(F)F)n2nc(C(=O)O)cc2N1 (stereo not given)	none (no result: FGF22 binding)
Cc1nn(C)c(C)c1/C=C/C(=O)O	FGF22 binding 43
O=C(O)CC(NC(=O)C12CC3CC(CC(C3)C1)C2)c1ccc2c(c1)OCO2 (stereo not given)	FGF22 binding 43
C[C@@H]1CCCCO[C@@H](CN(C)C(=O)CCC(F)(F)F)[C@@H](C)CN([C@H](C)CO)C(=O)c2cc(NC(=O)CCCN(C)C)ccc2O1	none (no result: ABCB6 inh MLPCN, DAGLB inh, VLA-4 inh, MT1-MMP act inh, Exocytosis inh)
